# Experimental data as given in ChEMBL document CHEMBL5661979, “Pharmacological inhibition of BMK1 suppresses tumor growth through promyelocytic leukemia protein” (Cancer Cell, 2010).
# pIC50, pKd: −log10 of the molar value.
# Experiments:
# Activated CDC42 kinase 1 [1] = target: T1, Activated CDC42 kinase 1 (Homo sapiens, UniProt Q07912); assay: Inhibition of TNK2 (unknown origin) assessed as remaining activity at 10 uM by ATP-competition binding assay relative to control
# [2] = Inhibition of NEK6/7 in human HeLa cells lysate pre incubated for 15 mins followed by ADP acyl phosphate probe addition and measured after 10 mins by LC-MS/MS analysis; assay type: subcellular
# [3] = target: Serine/threonine-protein kinase 24 (Homo sapiens, UniProt Q9Y6E0); assay: Inhibition of MST3 in human HeLa cells lysate at 50 uM pre incubated for 15 mins followed by ADP acyl phosphate probe addition and measured after 10 mins by LC-MS/MS analysis relative to control; assay type: subcellular; details: time 25.0 min
# Serine/threonine-protein kinase 24, sequence (Q9Y6E0 whole entry, looked up): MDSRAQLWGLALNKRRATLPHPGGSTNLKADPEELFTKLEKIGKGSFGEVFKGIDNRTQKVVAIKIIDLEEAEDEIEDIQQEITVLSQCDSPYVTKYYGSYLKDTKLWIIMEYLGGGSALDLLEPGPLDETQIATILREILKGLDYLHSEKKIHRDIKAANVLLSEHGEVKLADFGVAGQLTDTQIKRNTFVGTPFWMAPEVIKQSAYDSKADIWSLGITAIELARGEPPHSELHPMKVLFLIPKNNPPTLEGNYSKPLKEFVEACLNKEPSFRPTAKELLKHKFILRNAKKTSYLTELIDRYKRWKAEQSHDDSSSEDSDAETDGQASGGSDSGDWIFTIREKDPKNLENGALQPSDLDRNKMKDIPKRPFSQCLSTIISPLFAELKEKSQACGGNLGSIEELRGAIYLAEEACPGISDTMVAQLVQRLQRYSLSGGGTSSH
# [4] = Inhibition of MAP3K2/MAP3K3 in human HeLa cells lysate at 50 uM pre incubated for 15 mins followed by ADP acyl phosphate probe addition and measured after 10 mins by LC-MS/MS analysis relative to control; details: 25 min, condition cancer
# Activated CDC42 kinase 1 [5] = target: T1, Activated CDC42 kinase 1; assay: Inhibition of ACK1 in human HeLa cells lysate at 10 uM pre incubated for 15 mins followed by ADP acyl phosphate probe addition and measured after 10 mins by LC-MS/MS analysis relative to control; assay type: subcellular; details: time 25.0 min
# Outline: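 HeLa cell lysates (5 mg/mL total protein) were preincubated with inhibitor at 0, 0.8, 2, 10 or 50 μM for 15 min. ATP or ADP acylphosphate probe was then added (5 μM final) for 10 min, and reactions were stopped with urea. Up to four fragment ions per kinase probe-peptide were quantified by targeted MS. % inhibition was taken relative to untreated lysate. Run in duplicate.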
# [6] = target: T2, Mixed lineage kinase domain-like protein (Homo sapiens) (UniProt Q8NB16); assay: Inhibition of MLKL in human HeLa cells lysate at 2 uM pre incubated for 15 mins followed by ADP acyl phosphate probe addition and measured after 10 mins by LC-MS/MS analysis relative to control; assay type: subcellular; details: time 25.0 min
# T2 sequence (whole entry): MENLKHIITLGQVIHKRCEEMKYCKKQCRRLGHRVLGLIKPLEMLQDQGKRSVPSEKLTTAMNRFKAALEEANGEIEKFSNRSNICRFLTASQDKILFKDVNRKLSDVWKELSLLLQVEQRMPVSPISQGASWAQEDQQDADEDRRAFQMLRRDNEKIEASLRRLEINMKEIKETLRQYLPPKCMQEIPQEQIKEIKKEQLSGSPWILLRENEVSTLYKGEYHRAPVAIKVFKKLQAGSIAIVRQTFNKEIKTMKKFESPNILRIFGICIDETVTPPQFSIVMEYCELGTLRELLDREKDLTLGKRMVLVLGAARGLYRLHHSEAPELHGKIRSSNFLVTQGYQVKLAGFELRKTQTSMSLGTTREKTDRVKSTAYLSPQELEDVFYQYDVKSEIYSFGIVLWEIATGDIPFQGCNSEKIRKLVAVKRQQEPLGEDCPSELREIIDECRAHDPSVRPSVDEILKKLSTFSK
# [7] = target: Serine/threonine-protein kinase B-raf (Homo sapiens, UniProt P15056); assay: Inhibition of BRAF in human HeLa cells lysate at 2 uM pre incubated for 15 mins followed by ADP acyl phosphate probe addition and measured after 10 mins by LC-MS/MS analysis relative to control; assay type: subcellular; details: time 25.0 min
# Outline: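 KiNativ-type profiling in HeLa lysate (5 mg/mL total protein). Lysate preincubated 15 min with inhibitor at 50, 10, 2, 0.8 or 0 μM, then ATP or ADP acylphosphate probe added (5 μM final) for 10 min. Reaction stopped with urea and analysed by targeted MS, using up to four fragment ions per kinase peptide-probe conjugate. % inhibition calculated against untreated lysate. Duplicate reactions.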
# [8] = target: Serine/threonine-protein kinase LATS2 (Homo sapiens) (UniProt Q9NRM7); assay: Inhibition of LATS2 in human HeLa cells lysate at 2 uM pre incubated for 15 mins followed by ADP acyl phosphate probe addition and measured after 10 mins by LC-MS/MS analysis relative to control; assay type: subcellular; details: time 25.0 min
# Serine/threonine-protein kinase LATS2 (Homo sapiens), sequence (Q9NRM7 whole entry, the tested form may be a part): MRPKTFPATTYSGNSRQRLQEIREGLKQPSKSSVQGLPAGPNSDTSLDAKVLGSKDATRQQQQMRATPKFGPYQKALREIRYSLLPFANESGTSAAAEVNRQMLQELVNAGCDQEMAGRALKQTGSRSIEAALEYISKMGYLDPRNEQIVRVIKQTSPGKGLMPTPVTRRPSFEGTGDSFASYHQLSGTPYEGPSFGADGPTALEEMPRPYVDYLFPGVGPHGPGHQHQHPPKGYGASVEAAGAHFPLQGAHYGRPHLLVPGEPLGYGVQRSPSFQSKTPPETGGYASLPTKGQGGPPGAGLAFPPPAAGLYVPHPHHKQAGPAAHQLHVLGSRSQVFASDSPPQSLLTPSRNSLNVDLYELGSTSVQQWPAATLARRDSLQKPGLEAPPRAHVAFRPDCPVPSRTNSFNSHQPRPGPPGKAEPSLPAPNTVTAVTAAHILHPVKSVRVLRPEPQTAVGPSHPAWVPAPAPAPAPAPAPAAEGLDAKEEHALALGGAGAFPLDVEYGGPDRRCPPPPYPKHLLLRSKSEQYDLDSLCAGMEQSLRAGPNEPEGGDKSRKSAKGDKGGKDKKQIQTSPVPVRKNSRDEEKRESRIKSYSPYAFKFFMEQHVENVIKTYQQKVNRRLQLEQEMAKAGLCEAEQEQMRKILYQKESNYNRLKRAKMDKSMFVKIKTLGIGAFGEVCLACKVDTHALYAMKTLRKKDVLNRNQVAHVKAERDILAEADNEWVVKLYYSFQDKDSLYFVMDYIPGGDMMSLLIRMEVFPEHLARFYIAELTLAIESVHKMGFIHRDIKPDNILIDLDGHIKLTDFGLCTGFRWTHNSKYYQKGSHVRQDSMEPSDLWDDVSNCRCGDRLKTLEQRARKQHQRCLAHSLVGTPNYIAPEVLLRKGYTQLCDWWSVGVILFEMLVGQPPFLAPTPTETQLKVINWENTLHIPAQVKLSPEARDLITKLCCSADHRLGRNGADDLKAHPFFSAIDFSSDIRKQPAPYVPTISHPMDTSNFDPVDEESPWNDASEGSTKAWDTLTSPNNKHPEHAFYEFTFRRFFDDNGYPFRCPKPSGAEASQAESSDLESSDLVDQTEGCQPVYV
# [9] = target: Phosphatidylinositol 4-phosphate 3-kinase C2 domain-containing subunit beta (Homo sapiens, UniProt O00750); assay: Inhibition of PIK3C2B in human HeLa cells lysate at 2 uM pre incubated for 15 mins followed by ATP acyl phosphate probe addition and measured after 10 mins by LC-MS/MS analysis relative to control; assay type: subcellular; details: time 25.0 min
# Phosphatidylinositol 4-phosphate 3-kinase C2 domain-containing subunit beta, sequence (O00750 whole entry, the tested form may be a part): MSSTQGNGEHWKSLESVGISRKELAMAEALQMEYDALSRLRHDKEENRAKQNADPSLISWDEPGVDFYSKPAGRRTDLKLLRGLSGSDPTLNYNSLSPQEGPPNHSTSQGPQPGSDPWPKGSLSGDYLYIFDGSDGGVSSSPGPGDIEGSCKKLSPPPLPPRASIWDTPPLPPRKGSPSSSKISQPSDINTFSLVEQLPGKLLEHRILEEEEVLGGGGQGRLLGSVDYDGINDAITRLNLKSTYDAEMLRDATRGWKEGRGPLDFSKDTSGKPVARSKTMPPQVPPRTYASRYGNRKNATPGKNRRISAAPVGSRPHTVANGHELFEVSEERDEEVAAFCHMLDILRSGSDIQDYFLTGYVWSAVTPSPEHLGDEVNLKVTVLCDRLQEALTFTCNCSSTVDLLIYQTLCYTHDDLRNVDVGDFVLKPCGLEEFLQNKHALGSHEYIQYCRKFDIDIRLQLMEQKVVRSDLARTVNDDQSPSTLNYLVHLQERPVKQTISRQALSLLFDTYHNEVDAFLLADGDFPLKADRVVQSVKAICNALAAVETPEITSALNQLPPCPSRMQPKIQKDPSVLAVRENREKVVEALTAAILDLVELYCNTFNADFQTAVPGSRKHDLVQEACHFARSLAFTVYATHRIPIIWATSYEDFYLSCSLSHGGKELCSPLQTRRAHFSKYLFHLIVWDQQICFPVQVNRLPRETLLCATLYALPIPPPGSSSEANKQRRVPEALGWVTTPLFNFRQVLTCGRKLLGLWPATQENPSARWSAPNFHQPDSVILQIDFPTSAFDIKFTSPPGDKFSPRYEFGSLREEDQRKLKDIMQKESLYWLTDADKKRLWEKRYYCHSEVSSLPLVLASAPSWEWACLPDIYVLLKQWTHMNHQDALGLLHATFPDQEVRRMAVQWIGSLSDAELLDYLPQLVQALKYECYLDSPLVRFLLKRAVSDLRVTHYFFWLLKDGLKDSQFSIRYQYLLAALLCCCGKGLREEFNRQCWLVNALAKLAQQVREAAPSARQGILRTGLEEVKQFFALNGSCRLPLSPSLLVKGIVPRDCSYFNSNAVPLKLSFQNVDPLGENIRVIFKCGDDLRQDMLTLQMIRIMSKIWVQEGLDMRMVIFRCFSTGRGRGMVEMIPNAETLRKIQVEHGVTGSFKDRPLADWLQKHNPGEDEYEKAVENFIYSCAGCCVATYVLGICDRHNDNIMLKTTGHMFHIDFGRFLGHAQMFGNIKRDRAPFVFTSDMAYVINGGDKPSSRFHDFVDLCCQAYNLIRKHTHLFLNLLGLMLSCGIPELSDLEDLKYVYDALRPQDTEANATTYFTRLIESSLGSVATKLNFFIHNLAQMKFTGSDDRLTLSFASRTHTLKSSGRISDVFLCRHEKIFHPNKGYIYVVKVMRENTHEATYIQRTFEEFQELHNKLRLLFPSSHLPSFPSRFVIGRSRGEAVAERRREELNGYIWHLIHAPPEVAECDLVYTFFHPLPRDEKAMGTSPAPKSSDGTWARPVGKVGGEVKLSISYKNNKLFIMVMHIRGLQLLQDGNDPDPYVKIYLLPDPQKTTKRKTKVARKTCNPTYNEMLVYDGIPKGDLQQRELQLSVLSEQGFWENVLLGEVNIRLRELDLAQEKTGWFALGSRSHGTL
# [10] = target: Serine/threonine-protein kinase 38 (Homo sapiens, UniProt Q15208); assay: Inhibition of NDR1 in human HeLa cells lysate at 2 uM pre incubated for 15 mins followed by ATP acyl phosphate probe addition and measured after 10 mins by LC-MS/MS analysis relative to control; assay type: subcellular; details: time 25.0 min
# Serine/threonine-protein kinase 38, sequence (Q15208 2-465 limits assumed): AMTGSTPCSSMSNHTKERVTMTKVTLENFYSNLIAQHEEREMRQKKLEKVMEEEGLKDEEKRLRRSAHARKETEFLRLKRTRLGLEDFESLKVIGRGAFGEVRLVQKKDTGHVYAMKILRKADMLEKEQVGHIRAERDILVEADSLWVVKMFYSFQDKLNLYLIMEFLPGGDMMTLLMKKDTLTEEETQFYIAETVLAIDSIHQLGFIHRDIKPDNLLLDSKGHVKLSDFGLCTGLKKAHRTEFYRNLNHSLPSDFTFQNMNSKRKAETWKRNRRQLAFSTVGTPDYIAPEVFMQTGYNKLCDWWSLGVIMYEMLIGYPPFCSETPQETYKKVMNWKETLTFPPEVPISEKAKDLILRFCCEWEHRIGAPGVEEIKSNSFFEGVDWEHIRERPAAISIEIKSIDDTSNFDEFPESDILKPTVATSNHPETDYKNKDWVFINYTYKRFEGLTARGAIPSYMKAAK
# [11] = Inhibition of MST4/YSK1 in human HeLa cells lysate at 2 uM pre incubated for 15 mins followed by ATP acyl phosphate probe addition and measured after 10 mins by LC-MS/MS analysis relative to control; details: 25 min, condition cancer
# [12] = target: T3, Scaffold protein ILK (Homo sapiens) (UniProt Q13418); assay: Inhibition of ILK in human HeLa cells lysate at 2 uM pre incubated for 15 mins followed by ATP acyl phosphate probe addition and measured after 10 mins by LC-MS/MS analysis relative to control; assay type: subcellular; details: time 25.0 min
# T3 sequence (whole entry): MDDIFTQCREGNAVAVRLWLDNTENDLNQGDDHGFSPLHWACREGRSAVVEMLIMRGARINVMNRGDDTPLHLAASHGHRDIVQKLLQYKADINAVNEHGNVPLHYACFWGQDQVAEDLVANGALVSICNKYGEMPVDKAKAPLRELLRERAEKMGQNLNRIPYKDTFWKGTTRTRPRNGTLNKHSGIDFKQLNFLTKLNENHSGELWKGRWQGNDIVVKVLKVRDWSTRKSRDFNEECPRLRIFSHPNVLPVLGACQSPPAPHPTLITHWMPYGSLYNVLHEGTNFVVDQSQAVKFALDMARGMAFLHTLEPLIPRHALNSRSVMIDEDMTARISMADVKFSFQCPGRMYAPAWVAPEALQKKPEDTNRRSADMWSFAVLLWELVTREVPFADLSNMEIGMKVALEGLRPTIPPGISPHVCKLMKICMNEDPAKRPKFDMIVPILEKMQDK
# [13] = target: Serine/threonine-protein kinase DCLK2 (Homo sapiens, UniProt Q8N568); assay: Binding affinity to DCAMKL2 (unknown origin) assessed as dissociation constant by ATP-competition binding assay
# T1 sequence (Q07912 whole entry, looked up): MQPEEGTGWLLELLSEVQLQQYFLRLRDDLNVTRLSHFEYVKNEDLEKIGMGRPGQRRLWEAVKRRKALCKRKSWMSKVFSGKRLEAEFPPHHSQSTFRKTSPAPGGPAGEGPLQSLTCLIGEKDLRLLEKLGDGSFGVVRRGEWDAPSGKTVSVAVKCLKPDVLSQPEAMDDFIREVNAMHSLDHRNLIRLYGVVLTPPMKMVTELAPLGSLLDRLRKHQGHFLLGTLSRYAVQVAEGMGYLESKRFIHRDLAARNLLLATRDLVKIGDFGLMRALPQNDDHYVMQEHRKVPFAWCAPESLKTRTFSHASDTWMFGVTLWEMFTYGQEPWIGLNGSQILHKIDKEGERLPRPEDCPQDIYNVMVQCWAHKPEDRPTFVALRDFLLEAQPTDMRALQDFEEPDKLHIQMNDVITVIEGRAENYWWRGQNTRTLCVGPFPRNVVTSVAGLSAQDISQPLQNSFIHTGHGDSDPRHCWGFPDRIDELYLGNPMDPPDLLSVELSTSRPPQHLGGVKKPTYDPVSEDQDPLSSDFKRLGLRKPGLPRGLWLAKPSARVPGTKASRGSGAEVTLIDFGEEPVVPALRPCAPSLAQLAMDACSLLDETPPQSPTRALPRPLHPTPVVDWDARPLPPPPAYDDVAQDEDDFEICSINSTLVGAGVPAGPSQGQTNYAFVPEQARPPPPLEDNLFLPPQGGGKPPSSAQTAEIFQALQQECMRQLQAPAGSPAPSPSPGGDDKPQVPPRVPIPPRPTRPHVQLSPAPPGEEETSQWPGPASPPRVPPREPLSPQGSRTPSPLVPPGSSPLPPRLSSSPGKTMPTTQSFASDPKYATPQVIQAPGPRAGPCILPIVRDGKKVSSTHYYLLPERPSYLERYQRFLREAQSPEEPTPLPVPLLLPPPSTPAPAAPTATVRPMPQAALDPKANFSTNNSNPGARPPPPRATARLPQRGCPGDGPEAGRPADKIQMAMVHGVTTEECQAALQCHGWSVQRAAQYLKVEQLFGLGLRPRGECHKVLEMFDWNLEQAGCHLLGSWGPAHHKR
compound,measurement,setting,value
CCOc1cc(N2CCC(O)CC2)ccc1Nc1ncc2c(n1)N(C)c1ccccc1C(=O)N2C,Activity,Activated CDC42 kinase 1 [1],17%
same,pIC50,[2],< 4.30
same,inhibition,[3],-8.5%
same,inhibition at 50 µM,[4],-14.5%
same,inhibition,Activated CDC42 kinase 1 [5],37%
same,inhibition,[6],35.6%
same,inhibition,[7],10.5%
same,inhibition,[8],-4%
same,inhibition,[9],26.1%
same,inhibition,[10],-4.3%
same,inhibition at 2 µM,[11],-6.9%
same,inhibition,[12],13.4%
same,pKd,[13],6.72
